Published values pooled from the literature.
Target: Serine/threonine-protein kinase N2 (PKN2, Homo sapiens, UniProt Q16513)

Compound	observed	mode	technique	cell line	concentration	measurement	value
Cc1ccc(Nc2nccc(N(C)c3ccc4c(C)n(C)nc4c3)n2)cc1S(N)(=O)=O	enzyme activity	inhibitor	–	–	0.3 µM	inhibition	19%
O=C(Nc1cnn(-c2csc(C(=O)NC3COC3)c2)c1)Nc1ccccc1Cl	enzyme activity	inhibitor	–	–	5 µM	remaining activity	112%
COc1ccc2cc(OCC3(C(=O)O)CN(C(=O)c4ccc(F)cc4)C3)ccc2c1	cell-free assay	–	competition with immobilised ligand	–	1 µM	remaining binding	100%
CCCOc1ccc(OC)c(F)c1C(=O)c1ccc(C(=O)N[C@@H]2CNC[C@H]2NC(=O)c2ccc3[nH]ncc3c2)cc1	enzyme activity	inhibitor	–	–	10 µM	remaining activity	-1%
c1ccc(CNc2nc(N3CCOc4ccccc43)nc3c2CCCC3)cc1	target engagement in cells	inhibitor	chemoproteomics	–	20 mM	inhibition	9.1%
NS(=O)(=O)c1cc(NC(=O)Cc2ccccc2)ccc1Oc1cccc(Cl)c1	cell-free assay	–	competition with immobilised ligand	–	1 µM	remaining binding	90%
Nc1nc(Nc2ccccc2)sc1C(=O)c1c(F)cccc1F	enzyme activity	inhibitor	–	–	10 µM	remaining activity	57%
COc1cc(Cl)c(C(=O)N[C@@H](CN[C@H]2CC[C@@H](N)CC2)Cc2ccc(C#N)cc2)cc1-c1ccc(CN[C@H](C)c2ccc(C)cc2)o1	enzyme activity	inhibitor	–	–	1 µM	remaining activity	102%
O=C1Nc2ccc(Cl)cc2C1=Cc1cc(Cl)c(O)c(Cl)c1	cell-free assay	–	–	–	0.5 µM	remaining signal	114%
Cn1c2c(Cl)c(Cl)ccc2c2cc[nH]c(=O)c21	thermal stability	–	DSF	–	10 µM	ΔTm	1.3 °C
CNC(=O)c1cc(Oc2ccc(NC(=O)Nc3ccc(Cl)c(C(F)(F)F)c3)cc2)ccn1	enzyme activity	inhibitor	–	–	10 µM	inhibition	20%
CO[C@H]1CC[C@H](CNc2ccc(S(=O)(=O)NC(=O)c3ccc(N4CCN(CC5=C(c6ccc(Cl)cc6)CC(C)(C)CC5)CC4)cc3Oc3cnc4[nH]ccc4c3)cc2[N+](=O)[O-])CC1	cell-free assay	–	competition with immobilised ligand	–	1 µM	remaining binding	97%
COc1cc(Nc2cnc(C#N)c(O[C@H](C)CN(C)C)n2)ncc1-c1cnn(C)c1	enzyme activity	inhibitor	radiometric	–	10 µM	remaining activity	86%
CC(C)CC(=O)N1CCc2nc(-c3ccc(Br)cc3)nc(N(C)Cc3ccccc3)c2C1	cell-free assay	–	competition with immobilised ligand	–	0.1 µM	remaining binding	80%
Oc1cccc(-c2nc(N3CCOCC3)c3oc4ncccc4c3n2)c1	enzyme activity	inhibitor	–	–	10 µM	remaining activity	71%
COc1ccc2c(O[C@@H]3C[C@H]4C(=O)N[C@]5(C(=O)O)CC5/C=C\CCCCC[C@H](NC(=O)OC5CCCC5)C(=O)N4C3)cc(-c3csc(NC(=O)C(C)C)n3)nc2c1C (stereo partly shown)	cell-free assay	–	competition with immobilised ligand	–	1 µM	remaining binding	67%
CCN1CCN(Cc2ccc(NC(=O)c3ccc(C)c(Oc4ccnc5[nH]ccc45)c3)cc2C(F)(F)F)CC1	target engagement in cells	inhibitor	chemoproteomics	Huh-7	10 µM	inhibition	-10.5%
CC1=C(C#N)[C@@H](c2ccc3[nH]nc(C)c3c2)C(C#N)=C(c2ccc(Cl)cc2)N1	cell-free assay	–	competition with immobilised ligand	–	1 µM	remaining binding	74.6%
Cc1cnc(NC2CCOCC2)nc1-n1cnc(C(=O)NC(CN)c2cc(F)cc(Cl)c2)c1 (stereo not shown)	enzyme activity	inhibitor	radiometric	–	1 µM	remaining activity	63%
